High-throughput results as filed in PubChem.
The list is not random: actives were taken first. Their share in the collection is about 1.6%.
PPC-1+TRAIL kill = kills PPC-1 cancer cells in the presence of TRAIL; PPC-1 cells + TRAIL, ATPLite viability luminescence; cell killing (% activity), % at 4 µM or 5 µM; 0.41% of 220,000 active; AID 1443;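 active means cell killing above 50% in the first pass at 4 µM, then a duplicate retest at 5 µM averaging 50% or more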
FLuc inh counter = inhibits firefly luciferase, flagging false hits in luciferase inhibition screens; P08659; ATPLite firefly luciferase biochemical luminescence, 10 min; inhibition, % at 10 µM; 1.5% of 200,000 active; AID 1006;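 active means inhibition above about 50% when tested at 10 µM, limit read from the data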
Target sequence (P08659 whole entry, looked up): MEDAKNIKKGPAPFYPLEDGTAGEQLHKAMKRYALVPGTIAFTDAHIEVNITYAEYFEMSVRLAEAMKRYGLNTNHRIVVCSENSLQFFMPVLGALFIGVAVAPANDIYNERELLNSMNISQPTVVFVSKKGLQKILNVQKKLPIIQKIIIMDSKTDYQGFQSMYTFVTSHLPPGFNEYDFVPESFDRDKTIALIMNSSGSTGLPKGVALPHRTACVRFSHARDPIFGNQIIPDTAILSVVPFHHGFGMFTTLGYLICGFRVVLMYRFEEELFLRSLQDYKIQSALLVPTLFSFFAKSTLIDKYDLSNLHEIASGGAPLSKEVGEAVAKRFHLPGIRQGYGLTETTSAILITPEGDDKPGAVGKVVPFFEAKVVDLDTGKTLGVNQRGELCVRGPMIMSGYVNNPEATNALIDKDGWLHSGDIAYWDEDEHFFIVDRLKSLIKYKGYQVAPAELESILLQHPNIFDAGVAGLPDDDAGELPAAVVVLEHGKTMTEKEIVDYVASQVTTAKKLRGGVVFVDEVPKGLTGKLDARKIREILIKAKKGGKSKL
FLuc act counter = affects firefly luciferase, flagging false hits in luciferase stimulation screens | activation factor at 10 µM | 200,000 tested, under 10 active | ATPlite luciferase biochemical, luminescence, 10 min; 0 = ATP-free wells, 1 = DMSO control | AID 1027 | P08659;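 active means luciferase activation factor, scaled between plate controls, of at least 2 with compound at 10 µM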
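System: Luciferase/luciferin detection reagent, cell-free biochemical luciferase assay | Medium: PBS buffer for ATP | Dosing: Test compounds dosed from 2 mM stocks in 100% DMSO | Timing: 10 min at ambient temperature | Signal: Luminescence measurement of luciferase light output | Evaluation: Luciferase activation, seen as luminescence increase over controls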
C8 TRAIL sens = caspase-8 TRAIL sensitization | AID 624354 | 1% of 360,000 active | NB7+C8 cells + TRAIL, ATPlite viability luminescence | inhibition (viability loss, TRAIL sensitization), % at 10 µM;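 active means compounds causing at least 50% loss of cell viability in the single-dose screen, relative to plate controls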
Each line names hits and unclear results; the compound was inactive in the other large screens; ! = repeats disagree.

Cc1ccc2nc(-c3ccccn3)[nH]c2c1	C8 TRAIL sens 70 (no result: PPC-1+TRAIL kill, FLuc inh counter, FLuc act counter)
COc1ccccc1C(=O)NNC(=O)c1ccccc1[N+](=O)[O-]	none
COc1ccc(S(=O)(=O)/N=C2\C=C(Nc3ccc(O)cc3)C(=O)c3ccccc32)cc1	C8 TRAIL sens 96 (no result: PPC-1+TRAIL kill, FLuc inh counter, FLuc act counter)
Cc1ccc(Nc2nnc(SCC(=O)Nc3cccc(S(=O)(=O)NC4=NCCCCC4)c3)s2)cc1	none
Cc1ccc(C)c(CSC2=NCCN2S(=O)(=O)c2ccccc2)c1	none (no result: PPC-1+TRAIL kill, FLuc inh counter, FLuc act counter)
COc1ccc(Cc2nnc(N/N=C/c3ccc(Br)cc3)[nH]c2=O)cc1OC	none (no result: FLuc inh counter, FLuc act counter)
CC(=O)SCC(=O)N=c1sc2cc(F)ccc2n1C	none
Cc1cccc(/C(N)=N/OC(=O)c2cccc3ccccc23)c1	C8 TRAIL sens 92 (no result: PPC-1+TRAIL kill, FLuc inh counter, FLuc act counter)
Cc1nn(C(=O)c2ccc3c(c2)OCO3)c(N)c1-c1ccccc1	FLuc inh counter 80
CSCCNC(=O)c1ccc(C(C)(C)C)cc1	FLuc inh counter 73.5
Cc1nc2ccc(NC(=O)c3cc(Cl)ccn3)cc2s1	none (no result: PPC-1+TRAIL kill, FLuc inh counter, FLuc act counter)
COc1ccc(NC(C)=O)cc1S(=O)(=O)N1CC=C(c2ccccc2)CC1	none (no result: PPC-1+TRAIL kill, FLuc inh counter, FLuc act counter)
O=C(Nc1cccc([N+](=O)[O-])c1)c1ccc2ccccc2c1O	C8 TRAIL sens 54.0 (no result: FLuc inh counter, FLuc act counter)
Cc1cccc(/C(N)=N/OC(=O)c2ccc(Cl)cc2Cl)c1	FLuc inh counter 90, C8 TRAIL sens 62
Cc1ccc(C)c(OCc2cc(C(=O)NC3CCOC(C)(C)C3)no2)c1 (configuration not stated)	none (no result: PPC-1+TRAIL kill, FLuc inh counter, FLuc act counter)
Cc1cccnc1NC(=S)NC(=O)c1cccs1	FLuc inh counter 70.6, C8 TRAIL sens 69.1
Cc1ccc2nc(-c3ccccc3N)[nH]c2c1	FLuc inh counter 80
O=C(Nc1ccc(OC(F)F)cc1)Nc1cccc(C(F)(F)F)c1	C8 TRAIL sens 59.6
CCOC(=O)c1c2c3c(cccc3n(C)c1=O)C(=O)c1ccccc1-2	none (no result: PPC-1+TRAIL kill, FLuc inh counter, FLuc act counter)
Cc1ccc(NC(=O)C(c2ccccc2)c2ccccc2)c(O)c1	none (no result: PPC-1+TRAIL kill, FLuc inh counter, FLuc act counter)
O=C(/C(=C/c1ccc(Cl)cc1)c1nc2ccccc2[nH]1)c1ccccc1	C8 TRAIL sens 78
CC(C)(C)Nc1ncnc2c1cnn2-c1ccccc1	FLuc inh counter 66, C8 TRAIL sens 60
Cc1ccc(S(=O)(=O)Nc2c(C)cc(C)nc2Cl)cc1	none (no result: PPC-1+TRAIL kill, FLuc inh counter, FLuc act counter)
Nc1nc(N)c2cc(S(=O)(=O)c3ccc4ccccc4c3)ccc2n1	C8 TRAIL sens 72 (no result: PPC-1+TRAIL kill, FLuc inh counter, FLuc act counter)
CC(C)(C)c1ccc(C(=O)Nc2cnccn2)cc1	FLuc inh counter 86, C8 TRAIL sens 75
COc1cc(OC)c(C(=O)Nc2cccnc2)cc1OC	none (no result: PPC-1+TRAIL kill, FLuc inh counter, FLuc act counter)
Brc1ccc(-c2csc3ncnc(-n4nnc5ccccc54)c23)cc1	none
O=C(N/N=C/c1ccncc1)c1cccc(NC(=O)c2ccc(Cl)cc2)c1	none
CCOc1ccc(-c2nnc(SCC(=O)O)n2Cc2ccccc2)cc1	none (no result: PPC-1+TRAIL kill, FLuc inh counter, FLuc act counter)
c1ccc(-c2ncc3c(ccc4ccccc43)n2)cc1	PPC-1+TRAIL kill 78, FLuc inh counter 89, C8 TRAIL sens 84
CC1CCc2cc(F)ccc2N1C(=O)CCl (configuration not stated)	C8 TRAIL sens 94
O=C(Nc1ccccc1N1CCCC1)c1ccc([N+](=O)[O-])o1	none (no result: PPC-1+TRAIL kill, FLuc inh counter, FLuc act counter)
Nc1nc(-c2ccccn2)nc(N)c1Cc1ccccc1F	FLuc inh counter 57.0
Nc1ncnc2c1ncn2[C@@H]1O[C@H](C(=O)N2CCN(c3ccc(Cl)cn3)CC2)[C@@H](O)[C@H]1O	none (no result: PPC-1+TRAIL kill, FLuc inh counter, FLuc act counter)
CC(C)OCCCNc1ncnc2c1cnn2-c1ccccc1	FLuc inh counter 74 (no result: PPC-1+TRAIL kill)
CN(C)CCCN(C(=O)c1ccc(S(=O)(=O)N2CCc3ccccc3C2)cc1)c1nc2ccc(F)cc2s1	C8 TRAIL sens 84.8 (no result: PPC-1+TRAIL kill, FLuc inh counter, FLuc act counter)
Cc1ccc(N2C(=O)c3ccccc3C2Nc2ccccc2F)nc1 (configuration not stated)	none
Cn1c(=N)n(CC(=O)c2ccc(Cl)c(Cl)c2)c2ccccc21	C8 TRAIL sens 66.2 (no result: PPC-1+TRAIL kill, FLuc inh counter, FLuc act counter)
COc1ccc(-c2nn(-c3ccccc3)cc2C(=O)O)cc1OC	FLuc inh counter 82
Cc1ccn2cc(C(=O)Nc3cccc(C(=O)NC4CC4)c3)nc2c1	C8 TRAIL sens 54.2 (no result: PPC-1+TRAIL kill, FLuc inh counter, FLuc act counter)
